Measurements taken from ChEMBL document CHEMBL3045046, “Synthesis, herbicidal activities, and 3D-QSAR of 2-cyanoacrylates containing aromatic methylamine moieties” (J Agric Food Chem, 2008).

What was measured:
Format in all cases: functional
Amaranthus retroflexus [1] = experiment: Herbicidal activity against Amaranthus retroflexus assessed as inhibition of herb growth at 1.5 kg/ha during postemergence treatment protocol; details: post-emergence, read-out: GI
Amaranthus retroflexus [2] = experiment: Herbicidal activity against Amaranthus retroflexus assessed as inhibition of herb growth at 1.5 kg/ha during preemergence treatment protocol; details: pre-emergence, read-out: GI
Digitaria sanguinalis [3] = experiment: Herbicidal activity against hairy Digitaria sanguinalis (hairy crabgrass) assessed as inhibition of herb growth at 1.5 kg/ha during postemergence treatment protocol; details: post-emergence, read-out: GI
Digitaria sanguinalis [4] = experiment: Herbicidal activity against hairy Digitaria sanguinalis (hairy crabgrass) assessed as inhibition of herb growth at 1.5 kg/ha during preemergence treatment protocol; details: pre-emergence, read-out: GI
Spinacia oleracea = experiment: Inhibition of photosynthetic electron transport in Spinacia oleracea (spinach)isolated chloroplasts assessed as inhibition of Hill reaction
Outline: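 Chloroplasts from fresh spinach leaves, homogenised in ice-cold pH 7.8 buffer (0.4 M sucrose, 10 mM NaCl, 50 mM Tris-HCl), spun 3 min 120g then 5 min 1000g at 4 °C. Reaction buffer 350 mM NaCl, 10 mM Tris-HCl pH 7.8 with DCPIP; 2 min light (360 µmol m^-2 s^-1), DCPIP reduction at 620 nm. Compounds 0.01 mg/L–0.3 mg/mL in […]/water, ≥triplicate; IC50 by log-linear regression.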

Brassica napus [5] = experiment: Herbicidal activity against Brassica napus (oilseed rape) assessed as inhibition of herb growth at 1.5 kg/ha during preemergence treatment protocol; details: pre-emergence, read-out: GI
Medicago sativa [6] = experiment: Herbicidal activity against Medicago sativa (alfalfa) assessed as inhibition of herb growth at 1.5 kg/ha during preemergence treatment protocol; details: pre-emergence, read-out: GI
Brassica napus [7] = experiment: Herbicidal activity against Brassica napus (oilseed rape) assessed as inhibition of herb growth at 1.5 kg/ha during postemergence treatment protocol; details: post-emergence, read-out: GI
Medicago sativa [8] = experiment: Herbicidal activity against Medicago sativa (alfalfa) assessed as inhibition of herb growth at 1.5 kg/ha during postemergence treatment protocol; details: post-emergence, read-out: GI
[9] = Spinacia oleracea, read-out: pIC50 (converted)

SMILES	inhibition of growth at 1500 g/ha (Amaranthus retroflexus [1]) [%]	inhibition of growth at 1500 g/ha (Amaranthus retroflexus [2]) [%]	inhibition of growth at 1500 g/ha (Digitaria sanguinalis [3]) [%]	inhibition of growth at 1500 g/ha (Digitaria sanguinalis [4]) [%]	IC50 (Spinacia oleracea) [ppm]	IC50 (Spinacia oleracea; [9]) [nM]	inhibition of growth at 1500 g/ha (Brassica napus [5]) [%]	inhibition of growth at 1500 g/ha (Medicago sativa [6]) [%]	inhibition of growth at 1500 g/ha (Brassica napus [7]) [%]	inhibition of growth at 1500 g/ha (Medicago sativa [8]) [%]
CCOCCOC(=O)/C(C#N)=C(\NCc1cnc(OCC)s1)C(C)C	100	37.8	51.2	0	0.223	224	48.7	5.4	100	41.4
CCOCCOC(=O)/C(C#N)=C(\NCC1CCCO1)C(C)C (stereo not given)	100	3.2	100	40	6.874	6920	80	20.3	97.2	60.5
CCOCCOC(=O)/C(C#N)=C(/CC)NCc1ccc(Br)nc1	100	21.6	95.2	18.8	0.335	339	71.9	28.8	100	77.8
CCOCCOC(=O)/C(C#N)=C(\NCc1cnc(Cl)s1)C(C)C	100	67.6	45.6	28.7	0.161	162	70.3	15.7	100	37.1
CCOCCOC(=O)/C(C#N)=C(\NCc1ccc(OCC(F)(F)F)nc1)SC	100	0	100	0	0.048	47.9	10	0	100	54.2
CCOCCOC(=O)/C(C#N)=C(\NCc1ccc(Br)nc1)C(C)C	97.8	48.6	42.4	16.8	0.099	100	68.7	0	100	32.1
CCOCCOC(=O)/C(C#N)=C(\NCc1cnc(OCC)nc1)SC	26.4	15.9	8.7	12.5	1.45	1070	0	31.1	16.1	40.8
CCOCCOC(=O)/C(C#N)=C(\NCc1cnc(Br)s1)C(C)C	100	18.9	48	3	0.107	107	82.2	1.7	100	30.8
CCOCCOC(=O)/C(C#N)=C(\NCc1cnc(OC)nc1)SC	15.5	58.1	2.2	26	3.79	3800	42.4	42.8	28.8	45.1
CCCOc1ncc(CN/C(=C(/C#N)C(=O)OCCOCC)C(C)C)s1	100	27	52.8	6.9	0.08	79.4	9.8	0	100	48.7
CCOCCOC(=O)/C(C#N)=C(\NCc1ccc(Br)nc1)SC	100	91.9	60	0	0.084	83.2	23.9	12	100	59.9
CCOCCOC(=O)/C(C#N)=C(\NCc1ccc(Cl)cc1)C(C)C	100	40.5	46.4	12.9	0.043	42.7	4.4	0	100	68.9
CCOCCOC(=O)/C(C#N)=C(\NCc1cnc(Br)s1)SC	88	29.7	36	8.9	0.102	102	28.7	8.2	100	26.8
CCOCCOC(=O)/C(C#N)=C(\NCc1ccc(Cl)nn1)SC	21.8	43.2	28.8	0	3.99	3980	12.5	0	81	27.8
CCOCCOC(=O)/C(C#N)=C(\NCc1cnc(OCC)s1)SC	100	43.2	51.2	44.6	0.115	115	23.3	14.8	100	62.6
CCOCCOC(=O)/C(C#N)=C(\NCc1ccoc1)C(C)C	27.4	22.1	0	33.6	6.6	6610	0	10.5	51.9	13.2
